# Measured values from PubChem BioAssay.
# Calls of active or inactive are those of the source.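 The calls were made as follows, unless noted: active = viability loss from added drug above about 55%, and viability with drug at most 40%, in both replicates (limit read from the data, passing the limit was not always enough); inconclusive = both conditions met in only one replicate; inactive = neither replicate meets both conditions.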
# Key:
# [1] = reduced viability of SK-BR-3 breast cancer cells – cell-based, 24 h, human, pilot screen (AID 572;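 active = viability at or below 10% of carrier control in both of two separate runs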;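 also: compound exposure lasted between 18 and 24 h rather than exactly 24 h; 100% = carrier-treated control wells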); conditions: SK-BR-3 viability, CellTiter-Glo luminescence, at 10 µM, stronger effect = lower value
# [2] = HUVEC growth inhibition – cell-based, human, primary screen (AID 575;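 active = viability at or below 30% in both replicate assays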;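 also: 100% = median of untreated cell wells with 0.1% DMSO on each plate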); conditions: HUVEC proliferation, CellTiter-Glo luminescence, 72 h; at 10 µM; stronger effect = lower value
# How it was run: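 Test system: HUVEC primary cells. Quantity: 1250 endothelial cells in each well. Dosing: single-point 10 µM, DMSO 0.1% final. Incubation: 72 h treatment at 37 °C. Measured by: CTG luminescence. Control set: DMSO cell controls and MePR drug controls. Plate: collagen-coated 384-well format.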
# [3] = H69AR cell proliferation blockers – human, duplicate replicates, primary screen (AID 580;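 active = viability at or under a set limit in both replicates, limit being median viability minus 3 SD, cut at about 48% in these data, passing the limit was not always enough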;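 also: 100% = mean luminescence of untreated wells and 0% = no signal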); conditions: H69AR lung tumor cells viability, ATP luminescence, 72 h; at 10 µM; stronger effect = lower value
# [4] = MRP1 drug-resistance reversers in H69AR cells – cell-based, doxorubicin co-treatment, pilot screen (AID 601); conditions: CellTiter-Glo, 72 h, at 10 µM; for differential viability (reversal): stronger effect = higher value
# [5] = yeast transport mutant growth inhibition pilot in 384-well plates, post-Golgi transport modulator project (AID 636; in the data active = inhibition above about 31%); conditions: absorbance 615 nm, about 18 h, stronger effect = higher value
# [6] = growth suppression of yeast trafficking mutant, preliminary HTS, modulators of trafficking downstream of Golgi apparatus project, 1536-format plate, OD 615 nm (AID 637; in the data active = inhibition above about 30%); conditions: yeast transport mutant growth, absorbance 615 nm, 18 h; stronger effect = higher value
# [7] = H69AR cells + 2 uM doxorubicin, measured here: viability with 2 uM doxorubicin, stronger effect = lower value
# [8] = H69AR cells, compound alone cytotoxicity
SMILES,viability [1],viability [2],viability [3],differential viability (reversal) ([4]; H69AR cells + 2 uM doxorubicin),"viability [4, 7] [%]","viability [4, 8] [%]",inhibition [5],inhibition [6]
COc1ccc2cnn(-c3ccccc3C)c(=O)c2c1OC,88% (inactive),85.5% (inactive),106% (inactive),-1.29% (inactive),108,106,-3.24% (inactive),0.55% (inactive)
CCOC(=O)C1CCN(C(=O)COc2ccc(S(=O)(=O)NC(C)C)cc2Cl)CC1,99.5% (inactive),100% (inactive),90.4% (inactive),-15.3% (inactive),106,90.4,0.66% (inactive),24.5% (inactive)
O=C(Nc1cccc2ccccc12)N1CCN(c2ccccc2)CC1,89% (inactive),96.8% (inactive),94.4% (inactive),-7% (inactive),101,94.4,-0.91% (inactive),0.49% (inactive)
COC(=O)C1=C(C)Nc2ncnn2C1c1ccco1 (stereo unspecified),80% (inactive),91.8% (inactive),85.9% (inactive),4.73% (inactive),81.2,85.9,-8.49% (inactive),4.91% (inactive)
Cc1ccc(NC(=O)CSC2=C(C#N)C(c3ccc4c(c3)OCO4)CC(=O)N2)cc1C (stereo unspecified),64% (inactive),92.9% (inactive),88.6% (inactive),-4.82% (inactive),93.4,88.6,7.7% (inactive),-2.55% (inactive)
COC(=O)Cc1cc(=O)n(-c2ccccc2)[nH]1,95% (inactive),91.2% (inactive),87.9% (inactive),-0.48% (inactive),88.4,87.9,-9.45% (inactive),0.73% (inactive)
O=C(O)C(c1ccccc1)N1CCCC1 (stereo unspecified),106% (inactive),102% (inactive),95.9% (inactive),16.4% (inactive),79.5,95.9,-5.6% (inactive),-3.64% (inactive)
CCCNC(=O)NS(=O)(=O)c1ccc(Cl)cc1,124% (inactive),85% (inactive),97.5% (inactive),10.4% (inactive),87.1,97.5,-1.17% (inactive),0.83% (inactive)
CCc1ccccc1OCCCCN1CCCC1,124% (inactive),82% (inactive),89.1% (inactive),10.8% (inactive),78.2,89.1,-5.06% (inactive),-1.97% (inactive)
COc1ccc(NC(=O)c2oc3ccccc3c2NC(=O)c2ccco2)cc1,90% (inactive),88.8% (inactive),78.4% (inactive),-0.385% (inactive),78.8,78.4,-4.59% (inactive),-4.92% (inactive)
c1ccc(-c2cc(N3CCCCC3)ncn2)cc1,105% (inactive),101% (inactive),99.7% (inactive),9.16% (inactive),90.6,99.7,-7.26% (inactive),-0.32% (inactive)
Cc1cccc(NC(=O)c2ccc(S(=O)(=O)N(C)C)cc2)n1,112% (inactive),96.1% (inactive),94.2% (inactive),2.72% (inactive),91.4,94.2,-0.8% (inactive),2.73% (inactive)
O=C(CSc1ccc(-c2ccccc2)nn1)N1CCOCC1,94% (inactive),105% (inactive),95.2% (inactive),13.2% (inactive),82,95.2,-6.44% (inactive),-4.73% (inactive)
Nc1ncnc2c1ncn2[C@@H]1O[C@H](CO)[C@@H](O)[C@H]1O,105% (inactive),93.9% (inactive),113% (inactive),25.9% (inactive),87,113,-2.47% (inactive),0.33% (inactive)
O=C(O)CCn1[nH]c(=O)ccc1=O,87% (inactive),102% (inactive),97.3% (inactive),3.97% (inactive),93.4,97.3,-2.05% (inactive),1.77% (inactive)
O=C(Nc1ccc2c(c1)OCO2)N1CCN(c2ncccn2)CC1,126% (inactive),106% (inactive),85.5% (inactive),-22.1% (inactive),108,85.5,-8.49% (inactive),-1.64% (inactive)
CC(CC(=O)NCc1ccccc1)C1CCCO1 (stereo unspecified),130% (inactive),102% (inactive),93.4% (inactive),2.22% (inactive),91.2,93.4,-2.21% (inactive),4.75% (inactive)
O=C(OCC(=O)c1ccccc1Br)c1ccccn1,142% (inactive),89.8% (inactive),86.8% (inactive),5.17% (inactive),81.7,86.8,-3.77% (inactive),-1.64% (inactive)
Cc1cccc(C)c1NC(=O)COC(=O)c1nonc1N,79% (inactive),108% (inactive),98.9% (inactive),4.63% (inactive),94.3,98.9,-4.13% (inactive),-7.09% (inactive)

SMILES,viability [1],viability [2],viability [3],differential viability (reversal) ([4]; H69AR cells + 2 uM doxorubicin),"viability [4, 7] [%]","viability [4, 8] [%]",inhibition [5],inhibition [6]
C=CCNc1nc2c(c(=O)n(C)c(=O)n2C)n1CCCCCC,92% (inactive),60.4% (inactive),82.6% (inactive),0.165% (inactive),82.4,82.6,-5.73% (inactive),5.27% (inactive)
O=C(Nc1ccc(N2CCOCC2)c(Cl)c1)c1ccc(Br)o1,91% (inactive),65.5% (inactive),20% (active),-12.4% (inactive),32.4,20,-3.7% (inactive),5.81% (inactive)
c1ccc(CSc2nnc(-c3cccs3)n2Cc2ccco2)cc1,86% (inactive),90.3% (inactive),83.2% (inactive),-0.12% (inactive),83.4,83.2,1.37% (inactive),-0.65% (inactive)
CN1C(=O)c2c(sc3c2CCCC3)NC1c1ccccc1O (stereo unspecified),72% (inactive),68.7% (inactive),93.2% (inactive),-2.01% (inactive),95.2,93.2,-3.97% (inactive),-0.81% (inactive)
Clc1ccc2c(c1)C(N1CCNCC1)=Nc1ccccc1O2,73% (inactive),46% (inactive),84.4% (inactive),11.4% (inactive),73,84.4,-1.3% (inactive),-3.83% (inactive)
O=S(=O)(c1cccs1)N1CCN(Cc2nc3ccccc3s2)CC1,87% (inactive),72.1% (inactive),84.9% (inactive),-16.2% (inactive),101,84.9,4.79% (inactive),30.2% (active)
C=CCN(CC=C)C(=O)Nc1cc(Cl)ccc1OC,83% (inactive),95.3% (inactive),96.9% (inactive),0% (inactive),96.9,96.9,-8.77% (inactive),-3.27% (inactive)
CC(=O)c1cccc(NC(=O)NCc2ccco2)c1,93% (inactive),93.9% (inactive),85.7% (inactive),-0.48% (inactive),86.2,85.7,-4.79% (inactive),2.36% (inactive)
O=C1c2ccccc2-c2ccc(C(=O)N3CCOCC3)cc21,87% (inactive),105% (inactive),89.7% (inactive),-2.82% (inactive),92.5,89.7,-2.7% (inactive),29.4% (inactive)
CC(C)(Oc1ccc(Cl)cc1)C(=O)NCc1ccncc1,111% (inactive),105% (inactive),94.2% (inactive),5.47% (inactive),88.7,94.2,-6.89% (inactive),-12.2% (inactive)
O=C(NCCCN1CCCC1=O)c1cccnc1,135% (inactive),113% (inactive),89.2% (inactive),0.48% (inactive),88.7,89.2,-4.25% (inactive),3.09% (inactive)
COc1cccc(OCC(=O)Nc2ccccc2C(N)=O)c1,110% (inactive),99.9% (inactive),97% (inactive),13.1% (inactive),83.9,97,-1.51% (inactive),1.13% (inactive)
COc1ccc(-c2nnnn2C)cc1S(=O)(=O)NCc1ccccc1,93.5% (inactive),117% (inactive),95.7% (inactive),4.64% (inactive),91.1,95.7,-0.26% (inactive),-2.17% (inactive)
CC(O)c1cc2c(cc1NC(=O)c1cnn3c1NC(c1ccco1)CC3C(F)(F)F)OCO2 (stereo unspecified),93% (inactive),97.2% (inactive),86.3% (inactive),0.405% (inactive),85.9,86.3,0.65% (inactive),-1.97% (inactive)
C=C(C)Cn1c(CCCNC(=O)C(C)(C)C)nc2ccccc21,104% (inactive),92.9% (inactive),102% (inactive),0.305% (inactive),101,102,-3.47% (inactive),-4% (inactive)
O=C(O)c1ccc(COc2c(F)c(F)c(F)c(F)c2F)o1,78% (inactive),106% (inactive),92.9% (inactive),-8.1% (inactive),101,92.9,0.14% (inactive),19.4% (inactive)
c1ccc2c(c1)CCCC2C1=NCCN1 (stereo unspecified),100% (inactive),84.6% (inactive),95.3% (inactive),6.75% (inactive),88.6,95.3,-2.6% (inactive),1% (inactive)
O=C(CN1CCSCC1)N1CCc2[nH]c3ccc(Br)cc3c2C1,84% (inactive),69.7% (inactive),88.6% (inactive),7.04% (inactive),81.5,88.6,-4.93% (inactive),2.18% (inactive)
